In brackets after ≈: the same amount, converted by molar mass.
Tested on: Lacticaseibacillus rhamnosus
Assay: Antimicrobial activity against Lactobacillus casei ATCC 7469 assessed as growth inhibition
Assay type: functional
Conditions: not given

Row | SMILES | GI50 [nM]
1 | CN(CC1=Nc2c(N)nc(N)nc2N(Cc2cccc3ccccc23)C1)c1ccc(C(=O)N[C@@H](CCC(=O)O)C(=O)O)cc1 | 0.47
2 | CCCCCCN1CC(CN(C)c2ccc(C(=O)N[C@@H](CCC(=O)O)C(=O)O)cc2)=Nc2c(N)nc(N)nc21 | 0.27
3 | CN(CC1CNc2nc(N)nc(N)c2N1)c1ccc(C(=O)N[C@@H](CCC(=O)O)C(=O)O)cc1 (some centres not stated) | 0.14
4 | CN(Cc1cnc2nc(N)nc(N)c2n1)c1ccc(C(=O)N[C@@H](CCC(=O)O)C(=O)O)cc1 [METHOTREXATE] | 0.04
5 | CN(CC1=Nc2c(N)nc(N)nc2NC1)c1ccc(C(=O)N[C@@H](CCC(=O)O)C(=O)O)cc1 | 0.02
6 | CN(CC1=Nc2c(N)nc(N)nc2N(C)C1)c1ccc(C(=O)N[C@@H](CCC(=O)O)C(=O)O)cc1 | 0.1
7 | CN(CC1=Nc2c(N)nc(N)nc2N(Cc2ccccc2)C1)c1ccc(C(=O)N[C@@H](CCC(=O)O)C(=O)O)cc1 | 0.35
8 | CCCCN1CC(CN(C)c2ccc(C(=O)N[C@@H](CCC(=O)O)C(=O)O)cc2)=Nc2c(N)nc(N)nc21 | 1.2
9 | CN(CC1CN(C)c2nc(N)nc(N)c2N1)c1ccc(C(=O)N[C@@H](CCC(=O)O)C(=O)O)cc1 (some centres not stated) | 1.4
10 | CN(CC1=Nc2c(N)nc(N)nc2N(Cc2ccc(Cl)c(Cl)c2)C1)c1ccc(C(=O)N[C@@H](CCC(=O)O)C(=O)O)cc1 | 19.4
11 | CCN1CC(CN(C)c2ccc(C(=O)N[C@@H](CCC(=O)O)C(=O)O)cc2)=Nc2c(N)nc(N)nc21 | 0.35
12 | CN(CC1=Nc2c(N)nc(N)nc2N(CC2CCCCC2)C1)c1ccc(C(=O)N[C@@H](CCC(=O)O)C(=O)O)cc1 | 3.5

Target: T1, Thymidylate synthase (Lactobacillus casei, UniProt P00469)
T1 sequence (P00469 whole entry): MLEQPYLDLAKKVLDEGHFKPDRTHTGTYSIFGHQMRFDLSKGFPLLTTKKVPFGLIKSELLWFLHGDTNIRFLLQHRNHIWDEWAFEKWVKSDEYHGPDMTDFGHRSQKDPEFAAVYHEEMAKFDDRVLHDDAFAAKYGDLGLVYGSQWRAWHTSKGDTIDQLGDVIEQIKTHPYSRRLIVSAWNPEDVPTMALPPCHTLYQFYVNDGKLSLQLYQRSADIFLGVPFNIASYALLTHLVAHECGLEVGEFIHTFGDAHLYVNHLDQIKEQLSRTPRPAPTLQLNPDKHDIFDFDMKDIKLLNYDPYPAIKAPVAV
Assay: Inhibition of MTX-resistant Lactobacillus casei thymidylate synthetase
Design: species or system Lacticaseibacillus casei
Conditions: not given

Row | SMILES | IC50 [µM]
13 | CN(CC1=Nc2c(N)nc(N)nc2N(Cc2cccc3ccccc23)C1)c1ccc(C(=O)N[C@@H](CCC(=O)O)C(=O)O)cc1 | 16
14 | CCCCCCN1CC(CN(C)c2ccc(C(=O)N[C@@H](CCC(=O)O)C(=O)O)cc2)=Nc2c(N)nc(N)nc21 | 43
15 | CN(CC1CNc2nc(N)nc(N)c2N1)c1ccc(C(=O)N[C@@H](CCC(=O)O)C(=O)O)cc1 (some centres not stated) | 5
16 | CN(CC1=Nc2c(N)nc(N)nc2NC1)c1ccc(C(=O)N[C@@H](CCC(=O)O)C(=O)O)cc1 | 1
17 | CN(CC1=Nc2c(N)nc(N)nc2N(C)C1)c1ccc(C(=O)N[C@@H](CCC(=O)O)C(=O)O)cc1 | 4
18 | CN(CC1=Nc2c(N)nc(N)nc2N(Cc2ccccc2)C1)c1ccc(C(=O)N[C@@H](CCC(=O)O)C(=O)O)cc1 | 8
19 | CCCCN1CC(CN(C)c2ccc(C(=O)N[C@@H](CCC(=O)O)C(=O)O)cc2)=Nc2c(N)nc(N)nc21 | 19
20 | CN(CC1CN(C)c2nc(N)nc(N)c2N1)c1ccc(C(=O)N[C@@H](CCC(=O)O)C(=O)O)cc1 (some centres not stated) | 39
21 | CN(CC1=Nc2c(N)nc(N)nc2N(Cc2ccc(Cl)c(Cl)c2)C1)c1ccc(C(=O)N[C@@H](CCC(=O)O)C(=O)O)cc1 | 13
22 | CCN1CC(CN(C)c2ccc(C(=O)N[C@@H](CCC(=O)O)C(=O)O)cc2)=Nc2c(N)nc(N)nc21 | 20
23 | CN(CC1=Nc2c(N)nc(N)nc2N(CC2CCCCC2)C1)c1ccc(C(=O)N[C@@H](CCC(=O)O)C(=O)O)cc1 | 17

Tested on: Mus musculus
Assay: Toxicity in BDF/1 hybrid mouse xenografted with mouse L1210 cells assessed as optimal nontoxic dose administered q3d on day 1, 4 and 7
Assay type: organism-based
Conditions: in vivo
Outline: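 Male BDF/1 hybrid mice received 10^5 L-1210 leukemia cells ip. Test agents in 0.1 M phosphate buffer (pH 8) were given ip 24 h after implantation (day 1) and again on days 4 and 7. The optimal nontoxic dose is expressed as mg/kg × 3; where marked, it is the highest nontoxic dose tested.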

Row | SMILES | Activity [mg/kg]
24 | CN(Cc1cnc2nc(N)nc(N)c2n1)c1ccc(C(=O)N[C@@H](CCC(=O)O)C(=O)O)cc1 [METHOTREXATE] | 15
25 | CN(CC1=Nc2c(N)nc(N)nc2NC1)c1ccc(C(=O)N[C@@H](CCC(=O)O)C(=O)O)cc1 | 30
26 | CN(CC1=Nc2c(N)nc(N)nc2N(C)C1)c1ccc(C(=O)N[C@@H](CCC(=O)O)C(=O)O)cc1 | 300
27 | CCCCN1CC(CN(C)c2ccc(C(=O)N[C@@H](CCC(=O)O)C(=O)O)cc2)=Nc2c(N)nc(N)nc21 | 100
28 | CN(CC1CN(C)c2nc(N)nc(N)c2N1)c1ccc(C(=O)N[C@@H](CCC(=O)O)C(=O)O)cc1 (some centres not stated) | 200
29 | CN(CC1=Nc2c(N)nc(N)nc2N(CC2CCCCC2)C1)c1ccc(C(=O)N[C@@H](CCC(=O)O)C(=O)O)cc1 | 300

Tested on: L1210
Assay: Antitumor activity against mouse L1210 cells allografted in BDF/1 hybrid mouse assessed as increase in life span relative to control
Assay type: functional
Conditions: not given
Outline: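 Male BDF/1 hybrid mice inoculated ip with 10^5 L-1210 leukemia cells; test agents dissolved in 0.1 M phosphate buffer (pH 8), given ip 24 h after implantation (day 1) and on days 4 and 7. Median survival times of treated (T) and control (C) groups compared; % ILS = 100 × (T/C − 1).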

Row | SMILES | ILS [%]
30 | CN(CC1=Nc2c(N)nc(N)nc2N(Cc2cccc3ccccc23)C1)c1ccc(C(=O)N[C@@H](CCC(=O)O)C(=O)O)cc1 | 0
31 | CCCCCCN1CC(CN(C)c2ccc(C(=O)N[C@@H](CCC(=O)O)C(=O)O)cc2)=Nc2c(N)nc(N)nc21 | 0
32 | CN(Cc1cnc2nc(N)nc(N)c2n1)c1ccc(C(=O)N[C@@H](CCC(=O)O)C(=O)O)cc1 [METHOTREXATE] | 70
33 | CN(CC1=Nc2c(N)nc(N)nc2NC1)c1ccc(C(=O)N[C@@H](CCC(=O)O)C(=O)O)cc1 | 9
34 | CN(CC1=Nc2c(N)nc(N)nc2N(C)C1)c1ccc(C(=O)N[C@@H](CCC(=O)O)C(=O)O)cc1 | 27
35 | CN(CC1=Nc2c(N)nc(N)nc2N(Cc2ccccc2)C1)c1ccc(C(=O)N[C@@H](CCC(=O)O)C(=O)O)cc1 | 25
36 | CCCCN1CC(CN(C)c2ccc(C(=O)N[C@@H](CCC(=O)O)C(=O)O)cc2)=Nc2c(N)nc(N)nc21 | 25
37 | CN(CC1CN(C)c2nc(N)nc(N)c2N1)c1ccc(C(=O)N[C@@H](CCC(=O)O)C(=O)O)cc1 (some centres not stated) | 9
38 | CN(CC1=Nc2c(N)nc(N)nc2N(Cc2ccc(Cl)c(Cl)c2)C1)c1ccc(C(=O)N[C@@H](CCC(=O)O)C(=O)O)cc1 | 36
39 | CCN1CC(CN(C)c2ccc(C(=O)N[C@@H](CCC(=O)O)C(=O)O)cc2)=Nc2c(N)nc(N)nc21 | 18
40 | CN(CC1=Nc2c(N)nc(N)nc2N(CC2CCCCC2)C1)c1ccc(C(=O)N[C@@H](CCC(=O)O)C(=O)O)cc1 | 27

Tested on: not listed separately
Assay: Toxicity in BDF/1 hybrid mouse xenografted with mouse L1210 cells administered q3d on day 1, 4 and 7
Assay type: organism-based
Conditions: in vivo
Outline: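 Male BDF/1 hybrid mice carrying ip-inoculated L-1210 cells (10^5) dosed ip on days 1, 4 and 7 (first dose 24 h post-implant) with compound in 0.1 M phosphate buffer, pH 8. Value expressed as optimal nontoxic dose in mg/kg ×3; where the top level tested was nontoxic, the highest nontoxic dose tested is given.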

Row | SMILES | MTD [mg/kg]
41 | CN(CC1=Nc2c(N)nc(N)nc2N(Cc2cccc3ccccc23)C1)c1ccc(C(=O)N[C@@H](CCC(=O)O)C(=O)O)cc1 | 400
42 | CCCCCCN1CC(CN(C)c2ccc(C(=O)N[C@@H](CCC(=O)O)C(=O)O)cc2)=Nc2c(N)nc(N)nc21 | 400
43 | CN(CC1=Nc2c(N)nc(N)nc2N(Cc2ccccc2)C1)c1ccc(C(=O)N[C@@H](CCC(=O)O)C(=O)O)cc1 | 400
44 | CN(CC1=Nc2c(N)nc(N)nc2N(Cc2ccc(Cl)c(Cl)c2)C1)c1ccc(C(=O)N[C@@H](CCC(=O)O)C(=O)O)cc1 | 400
45 | CCN1CC(CN(C)c2ccc(C(=O)N[C@@H](CCC(=O)O)C(=O)O)cc2)=Nc2c(N)nc(N)nc21 | 400

Tested on: CCRF-CEM
Assay: Cytotoxicity against human CCRF-CEM cells
Assay type: functional
Conditions: read-out: ID50 (the source's name)

Row | SMILES | IC50 [µg/mL]
46 | CN(CC1=Nc2c(N)nc(N)nc2N(Cc2cccc3ccccc23)C1)c1ccc(C(=O)N[C@@H](CCC(=O)O)C(=O)O)cc1 | > 1
47 | CCCCCCN1CC(CN(C)c2ccc(C(=O)N[C@@H](CCC(=O)O)C(=O)O)cc2)=Nc2c(N)nc(N)nc21 | 0.58 (≈ 1.07 µM)
48 | CN(Cc1cnc2nc(N)nc(N)c2n1)c1ccc(C(=O)N[C@@H](CCC(=O)O)C(=O)O)cc1 [METHOTREXATE] | 0.018 (≈ 0.0396 µM)
49 | CN(CC1=Nc2c(N)nc(N)nc2NC1)c1ccc(C(=O)N[C@@H](CCC(=O)O)C(=O)O)cc1 | 0.021 (≈ 0.046 µM)
50 | CN(CC1=Nc2c(N)nc(N)nc2N(C)C1)c1ccc(C(=O)N[C@@H](CCC(=O)O)C(=O)O)cc1 | 0.23 (≈ 0.489 µM)
51 | CN(CC1=Nc2c(N)nc(N)nc2N(Cc2ccccc2)C1)c1ccc(C(=O)N[C@@H](CCC(=O)O)C(=O)O)cc1 | 0.78 (≈ 1.43 µM)
52 | CCCCN1CC(CN(C)c2ccc(C(=O)N[C@@H](CCC(=O)O)C(=O)O)cc2)=Nc2c(N)nc(N)nc21 | 0.23 (≈ 0.449 µM)
53 | CN(CC1CN(C)c2nc(N)nc(N)c2N1)c1ccc(C(=O)N[C@@H](CCC(=O)O)C(=O)O)cc1 (some centres not stated) | 0.14 (≈ 0.296 µM)
54 | CN(CC1=Nc2c(N)nc(N)nc2N(Cc2ccc(Cl)c(Cl)c2)C1)c1ccc(C(=O)N[C@@H](CCC(=O)O)C(=O)O)cc1 | > 1
55 | CCN1CC(CN(C)c2ccc(C(=O)N[C@@H](CCC(=O)O)C(=O)O)cc2)=Nc2c(N)nc(N)nc21 | 0.27 (≈ 0.557 µM)
56 | CN(CC1=Nc2c(N)nc(N)nc2N(CC2CCCCC2)C1)c1ccc(C(=O)N[C@@H](CCC(=O)O)C(=O)O)cc1 | 0.14 (≈ 0.253 µM)

Target: Dihydrofolate reductase (Lactobacillus casei, UniProt P00381)
Assay: Inhibition of MTX-resistant Lactobacillus casei dihydrofolate reductase
Design: species or system Lacticaseibacillus casei
Conditions: not given

Sequence of Dihydrofolate reductase (P00381 whole entry): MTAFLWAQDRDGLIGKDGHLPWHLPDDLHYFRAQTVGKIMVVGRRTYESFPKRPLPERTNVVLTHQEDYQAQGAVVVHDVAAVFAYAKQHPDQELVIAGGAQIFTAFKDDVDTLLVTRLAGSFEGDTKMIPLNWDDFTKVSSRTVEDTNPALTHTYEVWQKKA

Row | SMILES | IC50 [nM]
57 | CN(CC1=Nc2c(N)nc(N)nc2N(Cc2cccc3ccccc23)C1)c1ccc(C(=O)N[C@@H](CCC(=O)O)C(=O)O)cc1 | 4500
58 | CCCCCCN1CC(CN(C)c2ccc(C(=O)N[C@@H](CCC(=O)O)C(=O)O)cc2)=Nc2c(N)nc(N)nc21 | 1800
59 | CN(CC1CNc2nc(N)nc(N)c2N1)c1ccc(C(=O)N[C@@H](CCC(=O)O)C(=O)O)cc1 (some centres not stated) | 200
60 | CN(CC1=Nc2c(N)nc(N)nc2NC1)c1ccc(C(=O)N[C@@H](CCC(=O)O)C(=O)O)cc1 | 20
61 | CN(CC1=Nc2c(N)nc(N)nc2N(C)C1)c1ccc(C(=O)N[C@@H](CCC(=O)O)C(=O)O)cc1 | 140
62 | CN(CC1=Nc2c(N)nc(N)nc2N(Cc2ccccc2)C1)c1ccc(C(=O)N[C@@H](CCC(=O)O)C(=O)O)cc1 | 740
63 | CCCCN1CC(CN(C)c2ccc(C(=O)N[C@@H](CCC(=O)O)C(=O)O)cc2)=Nc2c(N)nc(N)nc21 | 380
64 | CN(CC1CN(C)c2nc(N)nc(N)c2N1)c1ccc(C(=O)N[C@@H](CCC(=O)O)C(=O)O)cc1 (some centres not stated) | 2500
65 | CN(CC1=Nc2c(N)nc(N)nc2N(Cc2ccc(Cl)c(Cl)c2)C1)c1ccc(C(=O)N[C@@H](CCC(=O)O)C(=O)O)cc1 | 3600
66 | CCN1CC(CN(C)c2ccc(C(=O)N[C@@H](CCC(=O)O)C(=O)O)cc2)=Nc2c(N)nc(N)nc21 | 900
67 | CN(CC1=Nc2c(N)nc(N)nc2N(CC2CCCCC2)C1)c1ccc(C(=O)N[C@@H](CCC(=O)O)C(=O)O)cc1 | 870
